# T cell HTS: T cell immune modulation candidate. 2C CD8+ T cell-vesicle binding, flow cytometry; stronger effect = lower value. response (vesicle binding), % at 7 µM. hit rate 0.068% among 330,000;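 active = response, share of CD8 T cells binding vesicles, and their 90th percentile fluorescence all below set limits, cut at about 80% in these data, passing the limit was not always enough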;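 note: values below 100% mean blocked vesicle binding to the CD8+ T cells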
#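 Assay system: 2C TCR transgenic mouse naive CD8+ T cells, MACS-purified | Read-out: CD8+ gate FL2 mean fluorescence as % of same-row positive control | Signal: High-throughput flow cytometry with anti-B7-1 and anti-CD8 staining | Timing: Binding step 1.5 h, 37 °C, antibody labelling 20 min, ice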
# GRK2 inh: human GRK2 inhibition via aptamer displacement; inhibition of aptamer binding, % at 10 µM; P25098; hit rate 0.59% among 330,000; bead flow cytometry, FAM-aptamer displacement from GRK2;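 active = inhibition of aptamer binding above 40%, roughly 3 SD of noise, on plates passing a quality check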;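 note: median bead fluorescence of bound FAM aptamer so fluorescent compounds give negative values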
# Target sequence (P25098 whole entry, looked up): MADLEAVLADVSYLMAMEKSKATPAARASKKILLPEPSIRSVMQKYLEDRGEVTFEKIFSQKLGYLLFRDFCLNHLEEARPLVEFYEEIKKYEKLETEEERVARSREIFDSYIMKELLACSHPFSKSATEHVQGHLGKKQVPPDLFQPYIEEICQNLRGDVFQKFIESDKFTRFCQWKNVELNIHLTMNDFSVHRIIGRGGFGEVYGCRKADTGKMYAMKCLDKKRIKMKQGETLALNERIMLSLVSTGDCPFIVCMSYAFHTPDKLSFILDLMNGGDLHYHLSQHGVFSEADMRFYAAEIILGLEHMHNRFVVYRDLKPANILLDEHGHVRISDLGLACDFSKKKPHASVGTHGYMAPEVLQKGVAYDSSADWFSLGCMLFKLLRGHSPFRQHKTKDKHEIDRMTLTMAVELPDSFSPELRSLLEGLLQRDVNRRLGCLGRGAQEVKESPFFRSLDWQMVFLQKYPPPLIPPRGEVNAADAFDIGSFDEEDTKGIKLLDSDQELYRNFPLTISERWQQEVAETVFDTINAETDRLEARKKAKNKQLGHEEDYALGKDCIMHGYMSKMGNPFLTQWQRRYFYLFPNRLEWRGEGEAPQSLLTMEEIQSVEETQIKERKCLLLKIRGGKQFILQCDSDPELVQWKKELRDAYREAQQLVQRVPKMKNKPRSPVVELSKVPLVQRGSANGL
# Rce1 inhib: yeast Ras-converting enzyme inhibition; hit rate 0.27% among 290,000; yeast membranes, quenched prenylated peptide cleavage fluorescence; Q03530; calls only; AID 2563;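 active = fall in fluorescence gain of 50% or more versus controls, with final raw signal at or below 3038400; inconclusive = same 50% fall but final raw signal above 3038400; inactive = fall in fluorescence gain under 50%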;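 note: plate controls were neutral control wells for no effect and wells lacking membranes for full effect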
# SKN-1 inh: C. elegans SKN-1 inhibition | hit rate 0.49% among 360,000 | C. elegans VP596 Pgst-4::GFP/RFP ratio, acrylamide-induced, 24 h | inhibition, % at 21.8 µM | AID 624304;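 active = interference check ratio from 0.5 to 1.5 plus GFP to RFP signal ratio inhibition reaching or exceeding a fixed threshold, cut at about 30% in these data, passing the limit was not always enough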
# Myeloid diff 2: promotes myeloid progenitor differentiation; AID 624256; ER-HoxA9 myeloid progenitors, lysozyme-GFP differentiation, flow cytometry; hit rate 1% among 360,000; calls only at 10 µM;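 active = normalized GFP-positive differentiation at or above the plate's own cutoff, the solvent-only control mean plus 3 SD; inconclusive = no clear call, values can overlap the other calls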;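 note: cells exposed to compound for four days before flow analysis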
# Rin1 Abl inh: inhibitors of human Rin1-Abl protein interaction; TR-FRET Rin1/Abl binding, biochemical; inhibition, % at 7.35 µM; P00519+Q13671; hit rate 0.4% among 360,000; in the data active = inhibition above about 5%, passing the limit was not always enough
# Rin1-Abl confirm: Rin1-Abl interaction inhibition confirmation; shares compounds with Rin1 Abl inh; TR-FRET Rin1-Abl binding, purified proteins; inhibition, % at 7.35 µM; hit rate 49% among 1,300
# GFP quench: GFP fluorescence interference artifact; inhibition, % at 6.75 µM; shares compounds with Rin1 Abl inh; hit rate 8.5% among 1,300; AID 602125; inhibitors/quenchers counterscreen;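 note: ABL1-eGFP fusion protein alone without its partner RIN1-SBP; 0% = protein with vehicle and 100% = wells lacking protein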
# Numbers without * were called inactive; i = inactive; u = inconclusive; x = no result given; + = active, no number. Sampled rows, rich in hits. Any-hit rate of the full collection: about 2.6%. Cut-off read from the data, not from the text of the source, unless noted: active = inhibition above about 6.5%; inactive = the rest.
SMILES,T cell HTS,GRK2 inh,Rce1 inhib,SKN-1 inh,Myeloid diff 2,Rin1 Abl inh,Rin1-Abl confirm,GFP quench
CC(C)[C@H](NC(=O)c1ccc(Cl)cc1)C(=O)OCC(=O)N1CCN(c2ccccc2)CC1,566,0,x,14,i,2,x,x
C=C1c2cccc(O)c2C(O)=C2C(=O)[C@]3(O)C(O)=C(C(N)=O)C(=O)[C@@H](N(C)C)[C@@H]3[C@@H](O)[C@H]12,534,0,i,9,i,23*,17*,12*
CC1C=CCC2C(=O)N(c3cccc(C(=O)NCc4ccccc4)c3)C(=O)C12 (centres undefined),301,9,i,18,i,7.8*,-2,0
Cc1ccc(Oc2nnc(-c3cccs3)c3ccccc23)cc1C,312,0,i,9,i,6.0*,2,0
CC[C@]12c3[nH]c4cc(-c5ccco5)ccc4c3CCN1C(=O)[C@@H](CC(=O)NCC13CC4CC(CC(C4)C1)C3)C[C@@H]2C(=O)N1CCN(C(=O)c2ccco2)CC1,x,1,x,1,i,-1,x,x
C/C(=N/NC(=O)Nc1ccccc1)c1ccc(C)cc1,222,2,i,8,i,2,x,x
CN1CC2(C)OC(=O)C(Cl)=C2CC1c1ccccc1 (centres undefined),311,0,i,14,i,6.2*,0,-2
COc1ccc2c(c1O)C(=O)c1ccccc1C2=O,374,0,i,x,x,x,x,x
OCCNc1ncnc2c1ncn2[C@H]1CN(Cc2ccc(Cl)cc2)C[C@@H](CO)O1,x,x,x,1,i,7.2*,5,0
COc1ccc(NS(=O)(=O)c2ccc3c(c2)[C@H]2C=CC[C@H]2[C@@H](c2ccc(C(=O)O)cc2)N3)cc1,189,4,i,16,i,9.2*,9.5*,17*
O=C(Nc1ccc2ccccc2c1)C(c1ccccc1)n1c(=O)c(-c2cc3ccccc3[nH]2)nc2ccccc21 (centres undefined),x,x,x,5,i,x,x,x
COc1ccc(/C=C2/SC(=O)NC2=O)cc1,276,1,i,-28,i,-2,x,x
O=C1CCCc2c1oc1c2CCCC1,x,x,x,13,i,-2,x,x
Cc1c(Cl)cccc1NC(=O)c1cc(S(=O)(=O)N2CCOCC2)cn1C,608,3,i,-3,i,8.4*,-1,-1
O=C(CSc1nc2ccccc2c(=O)[nH]1)Nc1ccc(S(=O)(=O)N2CCCC2)cc1,326,1,i,-19,i,8.9*,5,2
CCOC(=O)C1CCCN(CC(O)COCc2ccc3c(c2)OCO3)C1 (centres undefined),268,0,i,-11,i,6.4*,-1,0
CC(C)(C)NC(=O)NC(=O)COC(=O)CCC1CCCC1,482,0,i,3,i,0,x,x
O=[N+]([O-])c1cccc(S(=O)(=O)NCCOc2cccc3cccnc23)c1,450,0,i,-2,i,10*,-3,0
COC(=O)C1C(=O)c2c(C)noc2CC1(C)C (centres undefined),303,2,i,-11,i,4,x,x
Cc1ccc(S(=O)(=O)NN2C(=O)c3ccccc3NC2c2ccccc2F)cc1 (centres undefined),162,1,i,7,i,13*,-2,-5
CC(C)N1C(=O)CCC1C(=O)NCc1ccc(F)cc1Cl (centres undefined),259,2,i,23,i,2,x,x
O=C1c2ccccc2C(=O)N1/N=C/c1ccc(O)c(O)c1,287,5,i,-9,i,11*,-3,6
NS(=O)(=O)c1ccc(CCNc2ncnc3sccc23)cc1,359,1,i,2,i,1,x,x
Nc1nc(N2CCN(c3ccc(F)cc3)CC2)n[nH]1,374,1,i,-3,i,4,x,x
Cc1[nH]c2ccccc2c1C(=O)C(C)OC(=O)c1ccc(Cl)nc1 (centres undefined),364,3,i,2,i,-1,x,x
SMILES,T cell HTS,GRK2 inh,Rce1 inhib,SKN-1 inh,Myeloid diff 2,Rin1 Abl inh,Rin1-Abl confirm,GFP quench
Cc1cc2c(NC(=O)Nc3ccccc3)cccc2nn1,396,2,i,5,i,-4,x,x
Nc1nc(N2CCN(C(=O)c3ccco3)CC2)nc2ccccc12,i,0,+,8,i,8.7*,3,0
CC[C@@H](NCCCn1ccc(NC(=O)OCc2ccccc2)nc1=O)c1ccccc1,x,x,x,13,i,8.4*,8.8*,-1
CC1CCCCN1c1ncnc(N)c1[N+](=O)[O-] (centres undefined),184,2,i,7,i,7.2*,0,0
O=C1CC(C(=O)Nc2ccccc2)C2(CCCC2)O1 (centres undefined),222,2,i,-8,+,7.7*,-2,-1
CCNS(=O)(=O)c1ccc(CCC(=O)O)cc1,435,0,i,7,i,8.8*,-1,1
COc1cc(/C=C2\SC(=S)N(Nc3ccccc3)C2=O)ccc1O,368,9,i,1,i,1,x,x
COc1cc(CN2C[C@@H](CO)O[C@@H](n3cnc4c(NCc5ccc(F)cc5)ncnc43)C2)cc(OC)c1OC,x,x,x,-18,i,11*,6.5*,-3
O=S(=O)(c1ccccc1)N1CCN(C(c2ccccc2)c2ccc(OC(F)(F)F)cc2)CC1 (centres undefined),138,2,i,-4,i,5,x,x
COC(=O)C(CO)Nc1ncnc2onc(-c3ccc(F)cc3)c12 (centres undefined),0,0,i,5,i,4,x,x
O=C1CCCC2=C1C1(O)C(=O)c3ccccc3C1(O)O2 (centres undefined),299,25,i,-13,i,19*,9.1*,-2
Cc1ccc(C(C(=O)NC2CCCCC2)N(Cc2ccco2)C(=O)C2COc3ccccc3O2)o1 (centres undefined),192,0,i,14,i,-1,x,x
Cc1[nH]c2c(C)cccc2c1CCNC(=O)c1ccc2c(c1[N+](=O)[O-])C(=O)c1ccccc1C2=O,185,1,i,-11,i,0,x,x
CC(=O)N1c2ccc(S(=O)(=O)NCCC(=O)NCCc3ccc(C)cc3)cc2CC1C (centres undefined),220,5,i,12,i,0,x,x
Cc1c(C(=O)NCCCN2CCCC2=O)oc2ccc(S(=O)(=O)N3CCOCC3)cc12,248,2,x,-8,i,1,x,x
CCN(CC)S(=O)(=O)c1cccc(C(=O)N/N=C/c2ccc(O)c(O)c2O)c1,527,1,x,6,i,18*,15*,11*
CCCCOC(=O)c1ccc(NC(=O)CN2C(=O)NC3(CCCCCC3)C2=O)cc1,518,2,x,14,i,12*,10*,1
CCCCCn1cnc2c(sc3nc4c(cc32)CSC(C)(C)C4)c1=O,296,4,i,9,i,2,x,x
O=C(COc1ccccc1C(=O)N/N=C\c1ccc(O)c(O)c1)N/N=C/c1ccc(O)c(O)c1,176,21,i,7,i,28*,38*,12*
Cn1c(NCC2CCCCC2)nc2cc(-c3ccsc3)sc2c1=O,x,x,x,-5,i,-1,x,x
